{"source": "ChEMBL document CHEMBL1154155", "about": "“Novel 2,4,5-trisubstituted oxazole derivatives: synthesis and antiproliferative activity” (Eur J Med Chem, 2009)", "tested_on": "A-431", "assay": "Antiproliferative activity against human A431 cells after 48 hrs by MTT assay", "type": "functional, cell-based", "conditions": "A-431, 48 h", "outline": "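Cells in complete medium seeded into 96-well plates, preincubated 24 h at 37 °C, 5% CO₂ before cytotoxicity assessment; absorbance read at 570 nm on plate reader.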"}
{"smiles": "O=c1[nH]cc(F)c(=O)[nH]1", "note": "[FLUOROURACIL]", "values": [{"measurement": "IC50", "result": 18, "unit": "nM"}]}
